These results are taken from PubChem BioAssay AID588594 (Sanford-Burnham Center for Chemical Genomics, 2011).

This test concerns the target CHO-CHOP luciferase reporter, UPR apoptotic arm activation. The test is described as follows: CHOP luciferase reporter activation in CHO cells – cell-based, CHO-CHOP line, luminescence, set 2, SAR follow-up (AID 588594). The method in brief: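 material = CHO cells, stable CHOP luciferase reporter | amount = 500 cells/well | benchmarks = high tunicamycin 10 µg/mL, low DMSO alone | detection = luminescence after Steady-Glo luciferase reagent addition | times = seeding 16-18 h before compounds, 6 h exposure at 37 °C | dosing = compound dose-response series, final DMSO at most 1%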
For orientation: A reporter such as luciferase makes a cellular process visible.

The source made the active and inactive calls.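 The calls were made as follows: active = mean EC50 of 20 µM or lower; inactive = the rest.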

A word on the EC50: it is the concentration at which the effect is half-maximal. Consider `O=C(Nc1nc2ccc(Cl)cc2s1)c1ccccn1`, for which the EC50 is 5.99 µM. Then `O=C(Nc1ccc(S(=O)(=O)N2CCC3(CCCCC3)CC2)cc1)c1ccc([N+](=O)[O-])o1`, with 0.732 µM; and `O=C(Nc1nc2cc(F)cc(F)c2s1)c1ccccn1`, with 6.87 µM.

Turning to `CC(C)(C)C1CCN(S(=O)(=O)c2ccc(NC(=O)c3ccc([N+](=O)[O-])o3)cc2)CC1`, the EC50 was 0.676 µM. The value for `O=C(Nc1nc2cccc(F)c2s1)c1ccccn1` was 7 µM.

On to `O=C(Nc1nc2ccc(F)c(F)c2s1)c1ccccn1`, for which the EC50 was 5.59 µM. `O=C(Nc1nc2c(F)c(F)ccc2s1)c1ccccn1`: the EC50 is 9.88 µM.

As for `O=C(Nc1nc2c(F)ccc(F)c2s1)c1ccccn1`, the EC50 is 6.65 µM. For `O=C(Nc1ccc(S(=O)(=O)C2CCOCC2)cc1)c1ccc([N+](=O)[O-])o1`, the EC50 is 1.19 µM. The value for `O=C(Nc1nc2cc(F)c(F)cc2s1)c1ccccn1` was 8.28 µM. As for `CC1CN(S(=O)(=O)c2ccc(NC(=O)c3ccc([N+](=O)[O-])o3)cc2)CC(C)O1` (stereo not drawn), the EC50 is 1.36 µM.

Turning to `O=C(Nc1nc2cc(F)ccc2s1)c1ccccn1`, the EC50 was 7.13 µM.

`O=C(Nc1ccc(S(=O)(=O)N2CCC(F)CC2)cc1)c1ccc([N+](=O)[O-])o1`: the EC50 is 0.774 µM. On to `Cn1c([N+](=O)[O-])cnc1C(=O)Nc1ccc(S(=O)(=O)N2CCC(C)(C)CC2)cc1`, for which the EC50 was > 77.5 µM (inactive).

On to `O=C(Nc1ccc(S(=O)(=O)N2CCC(Cl)CC2)cc1)c1ccc([N+](=O)[O-])o1`, for which the concentration for a half-maximal effect (EC50) is 0.739 µM. Then `O=C(Nc1nc2ccc(C(F)(F)F)cc2s1)c1ccccn1`, with 4.68 µM. Consider `CC1(C)CCN(S(=O)(=O)c2ccc(NC(=O)c3ccc(C(F)(F)F)o3)cc2)CC1`, for which the EC50 was > 80 µM (inactive).

Consider `CC1(C)CCN(S(=O)(=O)c2ccc(NC(=O)c3cccc([N+](=O)[O-])c3)cc2)CC1`, for which the EC50 was > 80 µM (inactive).
